Assay results published in PMC4084610 (Advances in pharmacology (San Diego, Calif.), 2014).
“Also recorded” adds a separate entry of the source. Like-named read-outs stand apart in the source and are kept apart here.

What was measured:
VMAT2 [1] = molecular target: T1, VMAT2 (Rattus norvegicus, UniProt Q01827); test: Kinetic analysis of inhibition of [3H]DA uptake at VMAT2; assay type: biochemical; conditions: for Vmax of [3H]DA uptake at VMAT2: analog at its Ki concentration, control 29.9±4.30; for Mechanism of VMAT2 inhibition: kinetic analysis of [3H]DA uptake
T1 sequence (Q01827 whole entry): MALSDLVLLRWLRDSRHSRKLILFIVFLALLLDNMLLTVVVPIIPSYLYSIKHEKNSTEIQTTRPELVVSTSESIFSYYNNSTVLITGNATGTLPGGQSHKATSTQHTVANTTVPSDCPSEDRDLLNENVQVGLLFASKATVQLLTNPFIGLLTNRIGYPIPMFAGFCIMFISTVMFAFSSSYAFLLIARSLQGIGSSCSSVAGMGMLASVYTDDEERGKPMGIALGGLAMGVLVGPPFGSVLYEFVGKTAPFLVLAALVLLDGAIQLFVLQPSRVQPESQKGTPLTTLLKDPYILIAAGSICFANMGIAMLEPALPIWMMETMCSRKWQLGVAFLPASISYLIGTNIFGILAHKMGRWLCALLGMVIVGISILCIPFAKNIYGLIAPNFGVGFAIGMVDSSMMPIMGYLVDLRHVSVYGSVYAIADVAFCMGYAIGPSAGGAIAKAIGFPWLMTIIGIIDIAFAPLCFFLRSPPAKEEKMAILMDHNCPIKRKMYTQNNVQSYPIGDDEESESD
Outline: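 Rat synaptic vesicle suspension was added to assay buffer containing inhibitor or buffer (control), plus [3H]DA across 0.001–5.0 μM. Incubation ran 8 min and was stopped by filtration, then filter-retained radioactivity was counted. Nonspecific uptake was defined with Ro4-1284 (10 μM).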

VMAT2 [2] = molecular target: T1, VMAT2; assay type: binding; conditions: whole rat brain vesicles, mean±SEM; for Ki: read-out: [3H]DTBZ binding Ki, 5 nM [3H]DTBZ
[3] = system: fractional DOPAC release from rat striatal slice preparations; test: Fractional DOPAC release from superfused striatal slices; assay type: cell-based; conditions: 30 min superfusion before METH, 0.3–30 μM
Outline: (§1)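 Rat coronal striatal slices are preincubated 60 min at 34 °C in Krebs buffer, then superfused at 1 ml/min for 60 min. Two 5-min basal samples are collected into 0.1 M perchloric acid. Test compound (one concentration per slice, 0.3–30 μM) runs 30 min, then with 5 μM METH for 15 min, then alone for 20 min. Buffer-control and METH-control slices are included. Superfusate is ascorbate-oxidase treated and analysed by HPLC-electrochemical detection.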

[4] = system: METH-evoked DA release from striatal slices; test: Inhibition of METH-evoked DA release from superfused striatal slices; assay type: cell-based, rat; conditions: for Imax for inhibition of METH-evoked DA release / IC50: METH 5 μM, total DA overflow, striatal slices; for Effect of analog alone on fractional DA release: analog alone in superfusion buffer, 0.3–30 μM; for IC50: read-out: IC50 for inhibition of METH-evoked DA release
Outline: as §1

DAT [5] = molecular target: T2, DAT (Rattus norvegicus, UniProt P23977); test: Inhibition of [3H]DA uptake at DAT in synaptosomal preparations; assay type: biochemical; conditions: read-out: DAT Ki value ([3H]DA uptake); synaptosomes
T2 sequence (P23977 whole entry): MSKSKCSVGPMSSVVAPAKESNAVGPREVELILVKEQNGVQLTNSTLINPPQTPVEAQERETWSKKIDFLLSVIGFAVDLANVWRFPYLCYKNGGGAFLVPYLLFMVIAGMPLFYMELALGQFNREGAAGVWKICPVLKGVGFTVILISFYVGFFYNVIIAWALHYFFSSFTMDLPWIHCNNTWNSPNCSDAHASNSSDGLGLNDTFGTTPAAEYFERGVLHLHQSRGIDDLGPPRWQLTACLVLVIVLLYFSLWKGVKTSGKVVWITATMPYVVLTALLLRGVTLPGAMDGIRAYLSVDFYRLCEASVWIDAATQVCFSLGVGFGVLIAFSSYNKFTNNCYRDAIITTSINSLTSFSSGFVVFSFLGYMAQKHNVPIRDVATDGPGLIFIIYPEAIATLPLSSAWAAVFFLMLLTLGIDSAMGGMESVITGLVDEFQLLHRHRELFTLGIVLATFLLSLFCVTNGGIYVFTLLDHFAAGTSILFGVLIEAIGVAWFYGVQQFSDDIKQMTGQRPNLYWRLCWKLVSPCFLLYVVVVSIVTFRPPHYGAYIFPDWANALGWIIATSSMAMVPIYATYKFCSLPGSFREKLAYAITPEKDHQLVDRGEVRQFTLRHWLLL
Outline: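 Synaptosomes are preincubated with test compound (1 nM–100 μM) for 5 min at 34 °C, then placed on ice. [3H]DA is added from a 0.1 μM solution, followed by a further 10 min at 34 °C. Nonspecific uptake is defined with 10 μM nomifensine.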

VMAT2 [6] = molecular target: T1, VMAT2; assay type: biochemical
[7] = system: METH-evoked DA release from striatal slices; conditions: ref Horton, Siripurapu, Norrholm, et al., 2011; cited from earlier work
Water solubility = assay type: physicochemical
rats = conditions: cited from earlier work
DAT [8] = molecular target: T2, DAT; conditions: ref Miller et al., 2004; cited from earlier work
SERT = conditions: ref Miller et al., 2004; cited from earlier work
METH addicts = conditions: ref NCT00439504; cited from earlier work
[9] = rat striatal vesicles, mean±SEM
[10] = read-out: VMAT2 [3H]DA uptake Ki, rat striatal vesicles, 0.1 μM [3H]DA, mean±SEM

SMILES: CN1[C@@H](Cc2ccccc2)CC[C@H]1Cc1ccccc1 [AV-2-197, 1-methyl-cis-2,5-di(2-benzyl)-pyrrolidine]
- Vmax of [3H]DA uptake at VMAT2 (VMAT2 [1]): 22.0 ± 4.36 pmol/min/mg
- Mechanism of VMAT2 inhibition (VMAT2 [1]): competitively inhibit; also recorded: Competitive
- Ki (VMAT2 [2]): 2460 ± 420 nM
- [3H]DTBZ binding Imax (VMAT2 [2]): 96±1%
- Lowest concentration to increase extracellular DOPAC [3]: 10 µM
- Imax for inhibition of METH-evoked DA release [4]: 63%
- Effect of analog alone on fractional DA release [4]: did not alter fractional DA release
- IC50 [4]: 4200 nM
- Ki (DAT [5]): 5400 nM
- Increased affinity for the DA uptake site on VMAT2 compared with AV-1-229A (VMAT2 [6]): 14 orders-of-magnitude
- VMAT2 [3H]DA uptake Imax (VMAT2 [6]; [9]): 100%
- Ki (VMAT2 [6]; [10]): 19 ± 0.91 nM

SMILES: c1ccc(C[C@H]2CC[C@@H](Cc3ccccc3)N2)cc1 [AV-2-192, cis-2,5-di(2-benzyl)-pyrrolidine]
- Vmax of [3H]DA uptake at VMAT2 (VMAT2 [1]): 29.6 ± 7.28 pmol/min/mg
- Mechanism of VMAT2 inhibition (VMAT2 [1]): competitively inhibit; also recorded: Competitive
- Ki (VMAT2 [2]): 1640 ± 120 nM
- [3H]DTBZ binding Imax (VMAT2 [2]): 100%
- Lowest concentration to increase extracellular DOPAC [3]: 3 µM
- Imax for inhibition of METH-evoked DA release [4]: 55%
- Effect of analog alone on fractional DA release [4]: did not alter fractional DA release
- IC50 [4]: 5200 nM
- Ki (DAT [5]): 2630 nM
- VMAT2 [3H]DA uptake Imax (VMAT2 [6]; [9]): 100%
- Ki (VMAT2 [6]; read-out: Ki at the DA uptake site on VMAT2): < 10 nM
- Ki (VMAT2 [6]; [10]): 9.3 ± 0.75 nM

SMILES: CN1C/C(=C\c2ccc(Cl)cc2Cl)C/C(=C/c2ccc(Cl)cc2Cl)C1 [UKMH-106, (3Z,5Z)-3,5-bis(2,4-dichlorobenzylidene)-1-methylpiperidine]
- Inhibition of METH-evoked DA release (in words) [7]: inhibited
- Water solubility (in words) (Water solubility): improved water solubility

SMILES: COc1ccc(CC[C@H]2CCC[C@@H](CCc3ccc(OC)cc3)N2C[C@@H](O)CO)cc1 (relative stereo) [GZ-793A, (R)-3-[2,6-cis-di(4-methoxyphenethyl)piperidin-1-yl]propane-1,2-diol]
- Effect on cue- and METH-induced reinstatement of METH-seeking (rats; rats, 15 mg/kg, ref Alvers et al., 2012): decrease reinstatement

SMILES: CN1[C@@H](CCc2ccccc2)CCC[C@H]1CCc1ccccc1 [Lobelane, N-methyl-2,6-bis(cis-phenylethyl)piperidine, reference compound]
- Water solubility (in words) (Water solubility): decreased water solubility

SMILES: CN1C(/C=C\c2ccccc2)CCCC1/C=C\c1ccccc1 (stereo not drawn) [MTD, N-methyl-2,6-bis(cis-phenylethenyl) piperidine]
- Fold higher affinity for DAT compared with lobeline (DAT [8]): 100 fold
- Fold lower affinity for SERT compared with lobeline (SERT): 6.5 fold
- Water solubility (in words) (Water solubility): limited solubility

SMILES: CN1[C@@H](CC(=O)c2ccccc2)CCC[C@H]1C[C@H](O)c1ccccc1 [Lobeline, reference compound]
- Effect on locomotor activity in response to METH (rats; adult male rats, 3 mg/kg 10 min prior to METH 1 mg/kg, 10 consecutive days, ref Miller, Green, et al. (2000)): significantly reduced locomotor activity
- Safety in phase 1b clinical trials (METH addicts): safe

SMILES: Cl.c1ccc(CC[C@@H]2CC[C@H](CCc3ccccc3)N2)cc1 [AV-1-228, cis-2,5-di-(2-phenethyl)-pyrrolidine hydrochloride]
- Ki (VMAT2 [2]): 2660 ± 370 nM
- [3H]DTBZ binding Imax (VMAT2 [2]): 100%
- VMAT2 [3H]DA uptake Imax (VMAT2 [6]; [9]): 100%
- Ki (VMAT2 [6]; [10]): 28 ± 1 nM
